According to ChEMBL document CHEMBL4422659, “Discovery of novel 4-phenyl-2-(pyrrolidinyl)nicotinamide derivatives as potent Nav1.1 activators” (Bioorg Med Chem Lett, 2019):
≈ marks a conversion by molar mass, not a printed value.

How the values were obtained:
[1] = target: Sodium channel protein type 1 subunit alpha (Homo sapiens) (UniProt P35498); test: Activation of human Nav1.1 expressed in T-Rex-CHO cells assessed as change in decay time constant of channel currents at 0.3 uM at holding potential of -120 mV by automated patch-clamp electrophysiology assay relative to control; type: cell-based
Method in brief: (§1)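 Human Nav1.1 stably expressed in CHO cells; inactivation current decay time constant (tau) measured on IonWorks automated patch platform; tau given as % of control; mean of N=5 unless noted, standard deviation reported.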

[2] = target: Sodium channel protein type 1 subunit alpha (Homo sapiens) (UniProt P35498); test: Activation of human Nav1.1 expressed in T-Rex-CHO cells assessed as change in decay time constant of channel currents at 1 uM at holding potential of -120 mV by automated patch-clamp electrophysiology assay relative to control; type: cell-based; method in brief: as §1
[3] = target: Sodium channel protein type 1 subunit alpha (Homo sapiens) (UniProt P35498); test: Activation of human Nav1.1 expressed in T-Rex-CHO cells assessed as change in decay time constant of channel currents at 3 uM at holding potential of -120 mV by automated patch-clamp electrophysiology assay relative to control; type: cell-based; method in brief: as §1
[4] = target: Sodium channel protein type 1 subunit alpha (Homo sapiens) (UniProt P35498); test: Activation of human Nav1.1 expressed in T-Rex-CHO cells assessed as change in decay time constant of channel currents at 10 uM at holding potential of -120 mV by automated patch-clamp electrophysiology assay relative to control; type: cell-based; method in brief: as §1
[5] = target: Sodium channel protein type 1 subunit alpha (Homo sapiens) (UniProt P35498); test: Activation of human Nav1.1 expressed in T-Rex-CHO cells assessed as change in decay time constant of channel currents at 1 uM by Q-patch assay relative to control; type: cell-based
Method in brief: (§2)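 Human Nav1.1 in CHO cells, Q-patch automated patch clamp; current decay time constant (tau) and top current ratio expressed as % of control; mean of N=4 unless noted, standard deviation reported.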

[6] = target: Sodium channel protein type 1 subunit alpha (Homo sapiens) (UniProt P35498); test: Activation of human Nav1.1 expressed in T-Rex-CHO cells assessed as change in top peak current at 1 uM by Q-patch assay relative to control; type: cell-based; method in brief: as §2
[7] = target: Sodium channel protein type 1 subunit alpha (Homo sapiens) (UniProt P35498); test: Activation of human Nav1.1 expressed in T-Rex-CHO cells assessed as change in decay time constant of channel currents at 0.03 uM by Q-patch assay relative to control; type: cell-based; method in brief: as §2
[8] = target: Sodium channel protein type 1 subunit alpha (Homo sapiens) (UniProt P35498); test: Activation of human Nav1.1 expressed in T-Rex-CHO cells assessed as change in decay time constant of channel currents at 0.1 uM by Q-patch assay relative to control; type: cell-based; method in brief: as §2
[9] = tested on: human MDR1; test: Efflux ratio of permeability across pig LLC-PK1 cells expressing human MDR1 at 1 uM after 1 hr by LC-MS/MS analysis; type: ADME, cell-based, Sus scrofa
Method in brief: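 Efflux ratio measured in LLC-PK1 cells over-expressing human MDR1, substrate at 1 μM.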

[10] = Drug uptake in mouse plasma at 30 mg/kg, ip measured at 1 hr by LC-MS/MS analysis; type: ADME, organism-based
Method in brief: (§3)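 Mice dosed 30 mg/kg intraperitoneally; plasma and brain levels measured 1 h post-dose; brain/plasma ratio computed from total concentrations in brain and plasma.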

[11] = Drug uptake in mouse brain at 30 mg/kg, ip measured at 1 hr by LC-MS/MS analysis; type: ADME, organism-based; conditions: read-out: Drug uptake; method in brief: as §3
[12] = Ratio of drug level in brain to plasma in mouse at 30 mg/kg, ip measured at 1 hr by LC-MS/MS analysis; type: ADME, organism-based; conditions: brain and plasma; method in brief: as §3
[13] = Fraction unbound in mouse brain at 30 mg/kg, ip measured at 1 hr by LC-MS/MS analysis; type: ADME, organism-based
Method in brief: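 Brain protein binding ratio determined for brain exposure study in mice given 30 mg/kg i.p., sampled at 1 h.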

[14] = Free drug level in mouse brain at 30 mg/kg, ip measured at 1 hr by LC-MS/MS analysis; type: ADME, organism-based; conditions: in vivo
Method in brief: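 Free brain concentration derived from total brain level 1 h after 30 mg/kg i.p. in mice and the brain protein binding ratio.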

[15] = target: Sodium channel protein type 2 subunit alpha (Homo sapiens) (UniProt Q99250); test: Activation of human Nav1.2 expressed in T-Rex-CHO cells assessed as change in decay time constant of channel currents at 1 uM at holding potential of -120 mV by automated patch-clamp electrophysiology assay relative to control; type: cell-based
[16] = target: Sodium channel protein type 3 subunit alpha (Homo sapiens) (UniProt Q9NY46); test: Activation of human Nav1.3 expressed in CHO cells assessed as change in decay time constant of channel currents at 1 uM at holding potential of -120 mV by automated patch-clamp electrophysiology assay relative to control; type: cell-based
[17] = target: T1, Sodium channel protein type 5 subunit alpha (Homo sapiens, UniProt Q14524); test: Activation of human Nav1.5 expressed in T-Rex-CHO cells assessed as change in decay time constant of channel currents at 1 uM at holding potential of -120 mV by automated patch-clamp electrophysiology assay relative to control; type: cell-based
[18] = target: Sodium channel protein type 8 subunit alpha (Homo sapiens) (UniProt Q9UQD0); test: Activation of human Nav1.6 expressed in T-Rex-CHO cells assessed as change in decay time constant of channel currents at 1 uM at holding potential of -120 mV by automated patch-clamp electrophysiology assay relative to control; type: cell-based
[19] = target: Sodium channel protein type 2 subunit alpha (Homo sapiens) (UniProt Q99250); test: Activation of human Nav1.2 expressed in T-Rex-CHO cells assessed as change in peak current at 1 uM by Q-patch assay relative to control; type: cell-based
[20] = target: Sodium channel protein type 3 subunit alpha (Homo sapiens) (UniProt Q9NY46); test: Activation of human Nav1.3 expressed in CHO cells assessed as change in peak current at 1 uM by Q-patch assay relative to control; type: cell-based
[21] = target: T1, Sodium channel protein type 5 subunit alpha; test: Activation of human Nav1.5 expressed in T-Rex-CHO cells assessed as change in peak current at 1 uM by Q-patch assay relative to control; type: cell-based
[22] = target: Sodium channel protein type 8 subunit alpha (Homo sapiens) (UniProt Q9UQD0); test: Activation of human Nav1.6 expressed in T-Rex-CHO cells assessed as change in peak current at 1 uM by Q-patch assay relative to control; type: cell-based
[23] = target: Sodium channel protein type 1 subunit alpha (Homo sapiens) (UniProt P35498); test: Activation of human Nav1.1 expressed in T-Rex-CHO cells assessed as change in decay time constant of channel currents at 30 uM at holding potential of -120 mV by automated patch-clamp electrophysiology assay relative to control; type: cell-based; method in brief: as §1
[24] = target: Sodium channel protein type 1 subunit alpha (Homo sapiens) (UniProt P35498); test: Activation of human Nav1.1 expressed in T-Rex-CHO cells assessed as change in decay time constant of channel currents at 3 uM by Q-patch assay relative to control; type: cell-based; method in brief: as §2
[25] = target: Sodium channel protein type 1 subunit alpha (Homo sapiens) (UniProt P35498); test: Activation of human Nav1.1 expressed in T-Rex-CHO cells assessed as change in decay time constant of channel currents at 10 uM by Q-patch assay relative to control; type: cell-based; method in brief: as §2
[26] = 1-octanol/water partition co-efficient, log D of the compound at pH 7.4 by chromatographic analysis; type: physicochemical
[27] = Aqueous solubility of compound at pH 6.8 by UV absorbance method; type: physicochemical; conditions: buffer
Method in brief: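 Solubility determined at pH 6.8.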

[28] = target: Sodium channel protein type 1 subunit alpha (Homo sapiens) (UniProt P35498); test: Activation of human Nav1.1 expressed in T-Rex-CHO cells assessed as change in top peak current at 3 uM by Q-patch assay relative to control; type: cell-based; method in brief: as §2
[29] = target: Sodium channel protein type 1 subunit alpha (Homo sapiens) (UniProt P35498); test: Activation of human Nav1.1 expressed in T-Rex-CHO cells assessed as change in top peak current at 10 uM by Q-patch assay relative to control; type: cell-based; method in brief: as §2
[30] = target: Sodium channel protein type 1 subunit alpha (Homo sapiens) (UniProt P35498); test: Activation of human Nav1.1 expressed in T-Rex-CHO cells assessed as change in decay time constant of channel currents at 0.3 uM by Q-patch assay relative to control; type: cell-based; method in brief: as §2

Sequence of Sodium channel protein type 2 subunit alpha (Homo sapiens) (Q99250 whole entry, looked up): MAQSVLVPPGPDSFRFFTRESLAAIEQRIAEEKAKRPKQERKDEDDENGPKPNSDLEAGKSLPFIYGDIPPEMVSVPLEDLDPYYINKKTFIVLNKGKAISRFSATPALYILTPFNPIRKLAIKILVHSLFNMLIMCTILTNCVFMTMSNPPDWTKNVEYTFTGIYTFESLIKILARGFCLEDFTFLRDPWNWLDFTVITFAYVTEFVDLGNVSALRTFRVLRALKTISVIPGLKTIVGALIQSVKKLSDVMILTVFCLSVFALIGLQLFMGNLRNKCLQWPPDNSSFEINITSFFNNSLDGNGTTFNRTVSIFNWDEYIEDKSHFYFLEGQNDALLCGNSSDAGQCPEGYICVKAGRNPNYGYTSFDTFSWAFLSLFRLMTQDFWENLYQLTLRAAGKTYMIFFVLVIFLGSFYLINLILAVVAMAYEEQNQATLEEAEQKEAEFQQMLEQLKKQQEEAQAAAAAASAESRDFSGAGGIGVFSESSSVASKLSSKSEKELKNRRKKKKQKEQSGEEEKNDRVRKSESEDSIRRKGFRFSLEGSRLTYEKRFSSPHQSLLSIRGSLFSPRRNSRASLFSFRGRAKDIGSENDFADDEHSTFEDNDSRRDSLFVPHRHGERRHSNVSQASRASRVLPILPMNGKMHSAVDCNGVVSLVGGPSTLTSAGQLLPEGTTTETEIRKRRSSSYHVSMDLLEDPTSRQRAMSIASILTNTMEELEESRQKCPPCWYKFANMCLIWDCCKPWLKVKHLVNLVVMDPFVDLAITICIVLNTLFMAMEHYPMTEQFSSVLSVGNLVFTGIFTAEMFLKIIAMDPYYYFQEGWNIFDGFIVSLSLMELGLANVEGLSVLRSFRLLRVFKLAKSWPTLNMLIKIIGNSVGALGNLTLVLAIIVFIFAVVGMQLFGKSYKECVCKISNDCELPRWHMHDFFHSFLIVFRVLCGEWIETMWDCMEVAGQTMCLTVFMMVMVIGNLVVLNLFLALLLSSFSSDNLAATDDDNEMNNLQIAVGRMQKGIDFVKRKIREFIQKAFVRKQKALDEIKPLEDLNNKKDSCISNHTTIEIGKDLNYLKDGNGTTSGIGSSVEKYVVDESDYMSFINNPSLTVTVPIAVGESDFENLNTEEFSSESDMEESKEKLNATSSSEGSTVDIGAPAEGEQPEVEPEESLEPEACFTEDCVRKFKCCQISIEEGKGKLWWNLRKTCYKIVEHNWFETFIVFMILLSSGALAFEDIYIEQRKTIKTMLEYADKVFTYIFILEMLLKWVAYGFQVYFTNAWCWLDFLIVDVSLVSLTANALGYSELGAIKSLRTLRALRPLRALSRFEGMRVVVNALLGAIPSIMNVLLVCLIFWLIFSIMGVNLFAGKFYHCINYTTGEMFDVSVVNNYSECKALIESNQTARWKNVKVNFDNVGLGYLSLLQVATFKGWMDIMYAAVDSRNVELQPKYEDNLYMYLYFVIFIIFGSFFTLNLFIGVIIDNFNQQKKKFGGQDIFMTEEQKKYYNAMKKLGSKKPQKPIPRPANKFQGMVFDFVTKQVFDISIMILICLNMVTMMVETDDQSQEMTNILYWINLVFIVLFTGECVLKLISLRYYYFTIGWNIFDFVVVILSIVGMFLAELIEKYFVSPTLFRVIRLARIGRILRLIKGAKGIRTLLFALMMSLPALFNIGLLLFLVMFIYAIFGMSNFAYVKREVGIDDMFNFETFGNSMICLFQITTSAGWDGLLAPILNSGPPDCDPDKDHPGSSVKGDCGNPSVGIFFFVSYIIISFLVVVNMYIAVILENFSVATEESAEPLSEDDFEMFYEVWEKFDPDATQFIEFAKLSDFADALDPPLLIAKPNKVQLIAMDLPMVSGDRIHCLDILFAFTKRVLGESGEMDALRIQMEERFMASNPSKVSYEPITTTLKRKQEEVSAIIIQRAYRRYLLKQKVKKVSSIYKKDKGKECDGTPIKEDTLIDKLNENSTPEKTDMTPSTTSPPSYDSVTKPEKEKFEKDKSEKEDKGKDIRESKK
Sequence of Sodium channel protein type 8 subunit alpha (Homo sapiens) (Q9UQD0 whole entry, looked up): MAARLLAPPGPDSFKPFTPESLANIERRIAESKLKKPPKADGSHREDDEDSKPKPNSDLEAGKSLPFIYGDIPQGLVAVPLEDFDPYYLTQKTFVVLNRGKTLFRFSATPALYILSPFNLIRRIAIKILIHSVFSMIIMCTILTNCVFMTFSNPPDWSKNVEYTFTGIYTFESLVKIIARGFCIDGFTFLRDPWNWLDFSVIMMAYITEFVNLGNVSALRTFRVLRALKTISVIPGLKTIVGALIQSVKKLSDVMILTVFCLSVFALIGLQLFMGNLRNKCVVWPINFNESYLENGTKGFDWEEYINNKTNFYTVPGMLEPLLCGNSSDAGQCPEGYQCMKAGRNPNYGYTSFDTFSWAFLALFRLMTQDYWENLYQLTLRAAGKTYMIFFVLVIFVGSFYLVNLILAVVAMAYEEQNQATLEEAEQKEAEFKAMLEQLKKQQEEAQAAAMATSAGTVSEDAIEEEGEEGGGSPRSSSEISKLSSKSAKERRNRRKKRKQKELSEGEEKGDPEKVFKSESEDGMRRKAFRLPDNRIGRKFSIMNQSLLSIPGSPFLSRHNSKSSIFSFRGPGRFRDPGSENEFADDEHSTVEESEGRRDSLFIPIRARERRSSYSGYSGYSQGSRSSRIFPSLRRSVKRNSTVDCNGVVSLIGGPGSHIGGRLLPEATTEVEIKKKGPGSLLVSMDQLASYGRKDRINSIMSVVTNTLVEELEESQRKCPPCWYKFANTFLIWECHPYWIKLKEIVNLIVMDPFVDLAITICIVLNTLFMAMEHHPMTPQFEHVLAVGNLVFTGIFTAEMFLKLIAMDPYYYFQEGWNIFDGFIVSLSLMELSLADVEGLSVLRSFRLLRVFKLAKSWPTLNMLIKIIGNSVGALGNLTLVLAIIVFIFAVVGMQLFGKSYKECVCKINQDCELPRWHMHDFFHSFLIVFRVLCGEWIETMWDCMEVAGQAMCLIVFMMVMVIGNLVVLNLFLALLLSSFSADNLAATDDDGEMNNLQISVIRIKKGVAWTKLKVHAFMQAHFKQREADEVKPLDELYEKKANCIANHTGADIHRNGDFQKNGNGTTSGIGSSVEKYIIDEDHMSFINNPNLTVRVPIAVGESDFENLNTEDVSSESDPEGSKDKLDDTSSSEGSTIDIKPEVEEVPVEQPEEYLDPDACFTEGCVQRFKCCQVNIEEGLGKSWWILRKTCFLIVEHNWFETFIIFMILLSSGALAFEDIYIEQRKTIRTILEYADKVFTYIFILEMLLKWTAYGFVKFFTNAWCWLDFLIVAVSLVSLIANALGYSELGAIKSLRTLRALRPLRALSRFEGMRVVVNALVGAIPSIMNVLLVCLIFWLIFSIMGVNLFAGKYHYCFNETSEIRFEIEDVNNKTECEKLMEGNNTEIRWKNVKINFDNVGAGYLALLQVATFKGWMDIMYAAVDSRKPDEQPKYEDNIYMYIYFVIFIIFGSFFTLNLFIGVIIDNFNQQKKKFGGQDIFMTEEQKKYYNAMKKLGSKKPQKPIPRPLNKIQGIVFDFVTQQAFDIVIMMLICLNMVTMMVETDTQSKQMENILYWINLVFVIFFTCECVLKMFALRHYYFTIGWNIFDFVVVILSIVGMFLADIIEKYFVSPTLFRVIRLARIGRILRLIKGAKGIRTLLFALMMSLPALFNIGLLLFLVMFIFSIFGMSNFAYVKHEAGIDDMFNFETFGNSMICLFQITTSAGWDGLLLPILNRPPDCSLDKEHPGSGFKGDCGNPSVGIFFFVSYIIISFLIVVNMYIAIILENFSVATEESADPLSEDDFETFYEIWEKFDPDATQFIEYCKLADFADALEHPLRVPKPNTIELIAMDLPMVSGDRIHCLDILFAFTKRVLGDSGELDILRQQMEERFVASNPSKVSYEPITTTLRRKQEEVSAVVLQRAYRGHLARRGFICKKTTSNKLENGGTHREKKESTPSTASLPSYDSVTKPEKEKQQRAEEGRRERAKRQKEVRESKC

CC(C)c1ccc(NC(=O)c2c(-c3cc(F)ccc3F)cncc2N2CC[C@H](F)C2)cn1
Activity [1]: 92%
Activity [2]: 124%

CCN(CC)c1ncnc(-c2ccc(Cl)cc2)c1C(=O)Nc1ccc(C(C)C)nc1
Activity [3]: 96%
Activity [4]: 74%

CC(C)c1ccc(NC(=O)c2c(-c3ccc(Cl)cc3)cccc2N2CCOCC2)cn1
Activity [3]: 99%
Activity [4]: 110%

CC(C)c1ccc(NC(=O)c2c(-c3ccc(F)cc3)ncnc2N2CC[C@H](F)C2)cn1
Activity [3]: 197%
Activity [2]: 93%

CC(C)c1ccc(NC(=O)c2c(-c3ccc(Cl)cc3)ncnc2N2CCCCC2)cn1
Activity [3]: 110%
Activity [4]: 105%

CC(C)c1ccc(NC(=O)c2c(-c3cc(F)cc(F)c3F)ncnc2N2CC[C@H](F)C2)cn1
Activity [3]: 298%
Activity [2]: 114%

CC(C)c1ccc(NC(=O)c2c(-c3cc(F)ccc3F)ccnc2N2CC[C@H](F)C2)cn1
Activity [5]: 1900%
Activity [6]: 144%
Activity [1]: 176%
Activity [7]: 255%
Activity [8]: 1200%
efflux ratio at 1 h, 1 µM [9]: 1
concentration at 1 h [10]: 968 ng/mL
concentration at 1 h [11]: 193 ng/g
Kp at 1 h [12]: 0.2
fraction unbound at 1 h [13]: 0.029
Drug uptake(free) [14]: 13 nM
Activity [15]: 106%
Activity [16]: 826%
Activity [17]: 108%
Activity [18]: 102%
Activity [19]: 94%
Activity [20]: 129%
Activity [21]: 94%
Activity [22]: 100%
Activity [2]: 492%

CC(C)c1ccc(NC(=O)c2c(-c3ccn(C)n3)ncnc2N2CC[C@H](F)C2)cn1
Activity [3]: 87%
Activity [2]: 80%

CC(C)c1ccc(NC(=O)c2c(-c3ccco3)ncnc2N2CC[C@H](F)C2)cn1
Activity [3]: 98%
Activity [2]: 86%

CC(C)c1ccc(NC(=O)c2c(-c3cccc(F)c3)ncnc2N2CC[C@H](F)C2)cn1
Activity [3]: 271%
Activity [2]: 111%

CC(C)c1ccc(NC(=O)c2c(-c3ccc(Cl)cc3)ncnc2N2CCC(F)(F)C2)cn1
Activity [3]: 184%
Activity [4]: 131%

Cc1cc(C)c(NC(=O)c2c(-c3ccc(Cl)cc3)noc2N2CCOCC2)c(C)c1
Activity [3]: 99%
Activity [4]: 102%
Activity [23]: 138%
Activity [5]: 113%
Activity [24]: 120%
Activity [25]: 179%
chromatographic logD [26]: 3.43
solubility [27]: 0.9 µg/mL (≈ 2.11 µM)
Activity [6]: 92%
Activity [28]: 86%
Activity [29]: 86%

CC(C)c1ccc(NC(=O)c2c(-c3ccccc3F)ncnc2N2CC[C@H](F)C2)cn1
Activity [3]: 391%
Activity [5]: 1400%
Activity [30]: 711%
Activity [2]: 135%

CC(C)c1ccc(NC(=O)c2c(-c3ccc(Cl)cc3)ncnc2N2CCCC2)cn1
Activity [3]: 140%
Activity [4]: 257%

CC(C)c1ccc(NC(=O)c2c(-c3ccc(Cl)cc3)ncnc2N2CC[C@@H](F)C2)cn1
Activity [3]: 145%
Activity [4]: 162%

CC(C)c1ccc(NC(=O)c2c(-c3ccc(Cl)cc3)cncc2N2CCOCC2)cn1
Activity [3]: 313%
Activity [4]: 699%

CC(C)c1ccc(NC(=O)c2c(-c3ccc(Cl)cc3)ncnc2N2CCC2)cn1
Activity [3]: 111%
Activity [4]: 90%

CC(C)c1ccc(NC(=O)c2c(N3CCOCC3)ccnc2-c2ccc(Cl)cc2)cn1
Activity [3]: 97%
Activity [4]: 107%

CC(C)c1ccc(NC(=O)c2c(-c3ccoc3)ncnc2N2CC[C@H](F)C2)cn1
Activity [3]: 115%
Activity [2]: 80%

CC(C)c1ccc(NC(=O)c2c(-c3ccc(Cl)cc3)ccnc2N2CCOCC2)cn1
Activity [3]: 374%
Activity [4]: 767%

CC(C)c1ccc(NC(=O)c2c(-c3cc(F)ccc3F)ncnc2N2CC[C@H](F)C2)cn1
Activity [3]: 714%
Activity [5]: 1900%
Activity [30]: 853%
Activity [1]: 135%
Activity [7]: 124%
Activity [8]: 193%
Activity [2]: 260%

CC(C)c1ccc(NC(=O)c2c(-c3ccc(Cl)cc3)ncnc2N2CC[C@H](F)C2)cn1
Activity [3]: 257%
Activity [4]: 342%
Activity [5]: 682%
Activity [30]: 170%
Activity [2]: 107%

CC(C)c1ccc(NC(=O)c2c(-c3ccccc3)ncnc2N2CC[C@H](F)C2)cn1
Activity [3]: 302%
Activity [5]: 332%
Activity [30]: 255%
Activity [2]: 102%

CC(C)c1ccc(NC(=O)c2c(-c3ccc(Cl)cc3)ncnc2N2CCOCC2)cn1
Activity [3]: 258%
Activity [4]: 370%
Activity [23]: 555%
Activity [5]: 198%
Activity [24]: 731%
Activity [25]: 774%
chromatographic logD [26]: 2.97
solubility [27]: > 100 µg/mL
Activity [6]: 113%
Activity [28]: 115%
Activity [29]: 131%
